How the values were obtained:
[1] = Biotransformation in Sprague-Dawley rat liver microsomes at 5 uM measured at 20 mins by HPLC/ESI-MS/MS analysis; assay type: ADME; details: read-out: Drug metabolism
Outline: (§1)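 Hepatic microsomes (male CD1 mouse, male Sprague-Dawley rat, or pooled human) at 1 mg/mL protein with 1 mg/mL BSA; substrate 5 µM. Reference sample held 0 min without cofactor; test sample run 20 min with 1 mM NADPH. Reaction quenched with 1 volume ACN, proteins spun out, supernatant analysed by HPLC/ESI-MS/MS in positive SIR. % biotransformation = (1 − area B/area A) × 100.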

[2] = Biotransformation in human liver microsomes at 5 uM measured at 20 mins by HPLC/ESI-MS/MS analysis; assay type: ADME; details: read-out: Drug metabolism; outline: as §1
[3] = n-octanol/buffer partition coefficient, log D of the compound at pH 7.4 by HPLC method; assay type: physicochemical
[4] = Biotransformation in CD1 mouse liver microsomes at 5 uM measured at 20 mins by HPLC/ESI-MS/MS analysis; assay type: ADME; details: read-out: Drug metabolism; outline: as §1

| metabolised at 20 min, 5 µM [1] [%] | metabolised at 20 min, 5 µM [2] [%] | logD [3] | metabolised at 20 min, 5 µM [4] [%] | Structure (SMILES) |
| --- | --- | --- | --- | --- |
| 4 | 22 | 3.01 | 22 | COc1ccc(-n2nc(CC(=O)N(C)C)c3c4ccc(Cl)cc4n(C)c3c2=O)cc1 |
| 2 | 0 | 3.12 | 0 | CN(C)C(=O)Cc1nn(-c2ccc(OCCF)cc2)c(=O)c2c1c1ccc(Cl)cc1n2C |
| 3 | 4 | 3.48 | 4 | CN(C)C(=O)Cc1nn(-c2ccc(OCCCF)cc2)c(=O)c2c1c1ccc(Cl)cc1n2C |
| 13 | 16 | 3.75 | 1 | CN(C)C(=O)Cc1nn(-c2ccc(OCCCCF)cc2)c(=O)c2c1c1ccc(Cl)cc1n2C |
| 41 | 76 | 3.62 | 53 | CN(C)C(=O)Cc1nn(-c2ccc(OC/C=C/CF)cc2)c(=O)c2c1c1ccc(Cl)cc1n2C |
| 25 | 47 | 3.54 | 42 | CN(C)C(=O)Cc1nn(-c2ccc(OCC#CCF)cc2)c(=O)c2c1c1ccc(Cl)cc1n2C |
| 11 | 17 | 3.11 | 17 | CN(C)C(=O)Cc1nn(-c2ccc(OCCOCCF)cc2)c(=O)c2c1c1ccc(Cl)cc1n2C |
| 52 | 81 | 3.08 | 69 | CN(C)C(=O)Cc1nn(-c2ccc(OCCOCCOCCF)cc2)c(=O)c2c1c1ccc(Cl)cc1n2C |
| 14 | 19 | 3.09 | 5 | CN(C)C(=O)Cc1nn(-c2ccccc2)c(=O)c2c1c1ccc(Cl)cc1n2CCF |
| 44 | 38 | 3.48 | 31 | CN(C)C(=O)Cc1nn(-c2ccccc2)c(=O)c2c1c1ccc(Cl)cc1n2C/C=C/CF |
| 26 | 30 | 3.44 | 39 | CN(C)C(=O)Cc1nn(-c2ccccc2)c(=O)c2c1c1ccc(Cl)cc1n2CC#CCF |
|  |  | 3.2 |  | CN(C)C(=O)Cc1nn(-c2ccccc2)c(=O)c2c1c1ccc(Cl)cc1n2CCOCCF |
|  |  | 3.19 |  | CN(C)C(=O)Cc1nn(-c2ccccc2)c(=O)c2c1c1ccc(Cl)cc1n2CCOCCOCCF |
| 14 | 10 | 2.97 | 21 | CN(C)C(=O)Cc1nn(-c2ccccc2)c(=O)c2c1c1ccc(Cl)cc1n2C |

| Structure (SMILES) | metabolised at 20 min, 5 µM [1] [%] | metabolised at 20 min, 5 µM [2] [%] | logD [3] | metabolised at 20 min, 5 µM [4] [%] |
| --- | --- | --- | --- | --- |
| CN(C)C(=O)Cc1nn(-c2ccccc2)c(=O)c2c1c1ccc(Cl)cc1n2CCCF |  |  | 3.38 |  |
| CN(C)C(=O)Cc1nn(-c2ccccc2)c(=O)c2c1c1ccc(Cl)cc1n2CCCCF |  |  | 3.66 |  |
